Test results published in ChEMBL document CHEMBL4732167, “Structure based design, synthesis, and biological evaluation of imidazole derivatives targeting dihydropteroate synthase enzyme” (Bioorg Med Chem Lett, 2021).
In brackets after ≈: the same amount, converted by molar mass.

Experiments:
[1] = Antioxidant activity assessed as nitric oxide radical scavenging activity at 75 ug/ml (reference value: 25.8 to 41.6 %); type: functional; conditions: dose 75.0 µg/ml
Summary of the method: (§1)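 Nitric oxide radical scavenging was tested at 0, 25, 50, 75 and 100 µg/ml of compound.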

[2] = Antioxidant activity assessed as DPPH radical scavenging activity at 75 ug/ml (reference value: 22 to 40.2 %); type: functional; conditions: dose 75.0 µg/ml
Summary of the method: (§2)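 DPPH radical scavenging was measured at 0, 25, 50, 75 and 100 µg/ml of each compound. Ascorbic acid was the reference.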

[3] = Antioxidant activity assessed as nitric oxide radical scavenging activity at 50 ug/ml (reference value: 25.8 to 41.6 %); type: functional; conditions: dose 50.0 µg/ml; summary of the method: as §1
[4] = test system: Staphylococcus aureus; test: Antibacterial activity against Staphylococcus aureus MTCC 96 assessed as bacterial growth inhibition; type: functional
[5] = test system: Enterococcus; test: Antibacterial activity against vancomycin-resistant Enterococcus assessed as inhibition of bacterial growth; type: functional
Summary of the method: (§3)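 Growth inhibition of the drug-resistant strain was read out as the minimum inhibitory concentration (MIC), reported in µg/mL. The same protocol was also run on an ESBL strain.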

[6] = Antioxidant activity assessed as hydrogen peroxide radical scavenging activity at 75 ug/ml (reference value: 23.6 to 43.1 %); type: functional; conditions: dose 75.0 µg/ml
Summary of the method: (§4)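 Hydrogen peroxide scavenging was measured across a compound series of 0, 25, 50, 75 and 100 µg/ml.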

[7] = test system: Plasmodium falciparum; test: Antimalarial activity against Plasmodium falciparum assessed as parasite growth inhibition; type: functional, organism-based
[8] = Antioxidant activity assessed as DPPH radical scavenging activity at 25 ug/ml (reference value: 22 to 40.2 %); type: functional; conditions: dose 25.0 µg/ml; summary of the method: as §2
[9] = test system: Aspergillus clavatus; test: Antifungal activity against Aspergillus clavatus MTCC 1323 assessed as fungal growth inhibition; type: functional
[10] = test system: Mycobacterium tuberculosis; test: Antibacterial activity against Mycobacterium tuberculosis H37Rv assessed as bacterial growth inhibition; type: functional
[11] = Antioxidant activity assessed as hydrogen peroxide radical scavenging activity at 50 ug/ml (reference value: 23.6 to 43.1 %); type: functional; conditions: dose 50.0 µg/ml; summary of the method: as §4
[12] = test system: Streptococcus pyogenes; test: Antibacterial activity against Streptococcus pyogenes MTCC 442 assessed as bacterial growth inhibition; type: functional
[13] = Antioxidant activity assessed as DPPH radical scavenging activity at 50 ug/ml (reference value: 22 to 40.2 %); type: functional; conditions: dose 50.0 µg/ml; summary of the method: as §2
[14] = Antioxidant activity assessed as hydrogen peroxide radical scavenging activity at 100 ug/ml (reference value: 23.6 to 43.1 %); type: functional; conditions: dose 100.0 µg/ml; summary of the method: as §4
[15] = test system: Candida albicans; test: Antifungal activity against Candida albicans MTCC 227 assessed as fungal growth inhibition; type: functional
[16] = test system: Pseudomonas aeruginosa; test: Antibacterial activity against Pseudomonas aeruginosa MTCC 1688 assessed as bacterial growth inhibition; type: functional
[17] = test system: Bacteria; test: Antibacterial activity against ESBL-producing bacteria assessed as bacterial growth inhibition; type: functional
Summary of the method: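 Values are minimum inhibitory concentrations (MIC) in µg/mL, determined at an outside microbiology laboratory.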

[18] = test system: Staphylococcus aureus; test: Antibacterial activity against methicillin-resistant Staphylococcus aureus assessed as inhibition of bacterial growth; type: functional; summary of the method: as §3
[19] = Antioxidant activity assessed as DPPH radical scavenging activity at 100 ug/ml (reference value: 22 to 40.2 %); type: functional; conditions: dose 100.0 µg/ml; summary of the method: as §2
[20] = test system: Aspergillus niger; test: Antifungal activity against Aspergillus niger MTCC 282 assessed as fungal growth inhibition; type: functional
[21] = Antioxidant activity assessed as nitric oxide radical scavenging activity at 25 ug/ml (reference value: 25.8 to 41.6 %); type: functional; conditions: dose 25.0 µg/ml; summary of the method: as §1
[22] = test system: Escherichia coli; test: Antibacterial activity against Escherichia coli MTCC 443 assessed as bacterial growth inhibition; type: functional
[23] = Antioxidant activity assessed as hydrogen peroxide radical scavenging activity at 25 ug/ml (reference value: 23.6 to 43.1 %); type: functional; conditions: dose 25.0 µg/ml; summary of the method: as §4
[24] = Antioxidant activity assessed as DPPH radical scavenging activity at 100 dilution; type: functional
[25] = Antioxidant activity assessed as nitric oxide radical scavenging activity at 100 ug/ml (reference value: 25.8 to 41.6 %); type: functional; conditions: dose 100.0 µg/ml; summary of the method: as §1

| SMILES | Activity [1] | Activity [2] | Activity [3] | MIC [4] | MIC [5] | Activity [6] | IC50 [7] | Activity [8] | MFC [9] | MIC [10] | Activity [11] | MIC [12] | Activity [13] | Activity [14] | MFC [15] | MIC [16] | MIC [17] | MIC [18] | Activity [19] | MFC [20] | other results |
| --- | --- | --- | --- | --- | --- | --- | --- | --- | --- | --- | --- | --- | --- | --- | --- | --- | --- | --- | --- | --- | --- |
| CC(=O)c1c(C)nc(SCC(=O)Nc2ccc(OC(=O)c3cccs3)cc2)n1-c1ccc(F)cc1 | 79.5% | 65.4% | 59.3% | 125 µg/mL (≈ 245 µM) | 125 µg/mL (≈ 245 µM) | 67.6% | 1.14 µg/mL (≈ 2.24 µM) | 44.3% | 250 µg/mL (≈ 491 µM) | 100 µg/mL (≈ 196 µM) | 59.3% | 125 µg/mL (≈ 245 µM) | 51.4% | 79.6% | 500 µg/mL (≈ 981 µM) | 62.5 µg/mL (≈ 123 µM) | 125 µg/mL (≈ 245 µM) | 250 µg/mL (≈ 491 µM) | 89.6% | 500 µg/mL (≈ 981 µM) | Activity [21]: 50.6%; MIC [22]: 100 µg/mL (≈ 196 µM); Activity [23]: 48.6%; Activity [24]: 89.6%; Activity [25]: 89.1% |
| CC(=O)c1c(C)nc(SCC(=O)Nc2ccc(OCc3ccc(F)cc3)cc2)n1-c1ccc(F)cc1 | 70.3% | 71.6% | 60.4% | 62.5 µg/mL (≈ 123 µM) | 125 µg/mL (≈ 246 µM) | 63.1% | 0.82 µg/mL (≈ 1.62 µM) | 34.8% | 500 µg/mL (≈ 985 µM) | 100 µg/mL (≈ 197 µM) | 53.4% | 125 µg/mL (≈ 246 µM) | 56.4% | 71.2% | 500 µg/mL (≈ 985 µM) | 100 µg/mL (≈ 197 µM) | 250 µg/mL (≈ 493 µM) | 100 µg/mL (≈ 197 µM) | 89.4% | 1000 µg/mL (≈ 1970 µM) | Activity [21]: 46.8%; MIC [22]: 125 µg/mL (≈ 246 µM); Activity [23]: 46.1%; Activity [24]: 89.4%; Activity [25]: 89.6% |
